Measured values from ChEMBL document CHEMBL1287651, “Synthesis and in vitro antibacterial activity of fluoroquinolone derivatives containing 3-(N'-alkoxycarbamimidoyl)-4-(alkoxyimino) pyrrolidines” (2010).
≈ marks a conversion by molar mass, not a printed value.

Tests used:
Assay type in all cases: functional
Escherichia coli [1] = experiment: Antibacterial activity against Escherichia coli 08-21 after 18 to 24 hrs by twofold serial dilution method
Outline: (§1)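 MIC determined by the standard twofold serial dilution method on agar media, screening against Gram-positive and Gram-negative strains. Levofloxacin and gemifloxacin were run alongside as reference drugs.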

Enterococcus faecalis [2] = experiment: Antibacterial activity against Enterococcus faecalis 08-12 after 18 to 24 hrs by twofold serial dilution method; outline: as §1
Klebsiella pneumoniae [3] = experiment: Antibacterial activity against Klebsiella pneumoniae 09-22 after 18 to 24 hrs by twofold serial dilution method; outline: as §1
Pseudomonas aeruginosa [4] = experiment: Antibacterial activity against Pseudomonas aeruginosa 09-35 after 18 to 24 hrs by twofold serial dilution method; outline: as §1
Staphylococcus aureus [5] = experiment: Antibacterial activity against methicillin-sensitive Staphylococcus aureus 08-2 after 18 to 24 hrs by twofold serial dilution method
Outline: (§2)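 Standard twofold serial agar dilution method on agar media for MIC determination. Screened against representative Gram-positive and Gram-negative strains. Levofloxacin and GMFX served as control drugs.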

Escherichia coli [6] = experiment: Antibacterial activity against Escherichia coli ATCC 25922 after 18 to 24 hrs by twofold serial dilution method; outline: as §1
Enterococcus faecium [7] = experiment: Antibacterial activity against Enterococcus faecium 08-7 after 18 to 24 hrs by twofold serial dilution method; outline: as §1
Staphylococcus aureus [8] = experiment: Antibacterial activity against Staphylococcus aureus ATCC […] after 18 to 24 hrs by twofold serial dilution method; outline: as §1
Streptococcus pneumoniae [9] = experiment: Antibacterial activity against Streptococcus pneumoniae 08-4 after 18 to 24 hrs by twofold serial dilution method; outline: as §1
Pseudomonas aeruginosa [10] = experiment: Antibacterial activity against Pseudomonas aeruginosa 09-32 after 18 to 24 hrs by twofold serial dilution method; outline: as §1
Streptococcus pneumoniae [11] = experiment: Antibacterial activity against Streptococcus pneumoniae 08-2 after 18 to 24 hrs by twofold serial dilution method; outline: as §1
Enterococcus faecalis [12] = experiment: Antibacterial activity against Enterococcus faecalis 08-10 after 18 to 24 hrs by twofold serial dilution method; outline: as §1
[13] = test system: Staphylococcus epidermidis; experiment: Antibacterial activity against methicillin-sensitive Staphylococcus epidermidis 09-6 after 18 to 24 hrs by twofold serial dilution method; outline: as §2
Klebsiella pneumoniae [14] = experiment: Antibacterial activity against Klebsiella pneumoniae 09-23 after 18 to 24 hrs by twofold serial dilution method; outline: as §1
Pseudomonas aeruginosa [15] = experiment: Antibacterial activity against Pseudomonas aeruginosa 09-33 after 18 to 24 hrs by twofold serial dilution method; outline: as §1
[16] = test system: Staphylococcus epidermidis; experiment: Antibacterial activity against methicillin-resistant Staphylococcus epidermidis 09-4 after 18 to 24 hrs by twofold serial dilution method; outline: as §2
[17] = test system: Staphylococcus epidermidis; experiment: Antibacterial activity against methicillin-resistant Staphylococcus epidermidis 09-3 after 18 to 24 hrs by twofold serial dilution method; outline: as §2
Staphylococcus aureus [18] = experiment: Antibacterial activity against methicillin-resistant Staphylococcus aureus 08-1 after 18 to 24 hrs by twofold serial dilution method; outline: as §2
[19] = test system: Staphylococcus epidermidis; experiment: Antibacterial activity against methicillin-sensitive Staphylococcus epidermidis 09-3 after 18 to 24 hrs by twofold serial dilution method; outline: as §2
Enterococcus faecium [20] = experiment: Antibacterial activity against Enterococcus faecium 08-2 after 18 to 24 hrs by twofold serial dilution method; outline: as §1
Pseudomonas aeruginosa [21] = experiment: Antibacterial activity against Pseudomonas aeruginosa 09-34 after 18 to 24 hrs by twofold serial dilution method; outline: as §1
[22] = test system: Staphylococcus epidermidis; experiment: Antibacterial activity against methicillin-resistant Staphylococcus epidermidis 09-2 after 18 to 24 hrs by twofold serial dilution method; outline: as §2
Escherichia coli [23] = experiment: Antibacterial activity against Escherichia coli 08-22 after 18 to 24 hrs by twofold serial dilution method; outline: as §1
Streptococcus pneumoniae [24] = experiment: Ratio of compound MIC to levofloxacin MIC for Streptococcus pneumoniae
Pseudomonas aeruginosa [25] = experiment: Antibacterial activity against Pseudomonas aeruginosa ATCC 27853 after 18 to 24 hrs by twofold serial dilution method; outline: as §1
Klebsiella pneumoniae [26] = experiment: Antibacterial activity against Klebsiella pneumoniae 09-21 after 18 to 24 hrs by twofold serial dilution method; outline: as §1

Compound	MIC (Escherichia coli [1]) [µg/mL]	MIC (Enterococcus faecalis [2]) [µg/mL]	MIC (Klebsiella pneumoniae [3]) [µg/mL]	MIC (Pseudomonas aeruginosa [4]) [µg/mL]	MIC (Staphylococcus aureus [5]) [µg/mL]	MIC (Escherichia coli [6]) [µg/mL]	MIC (Enterococcus faecium [7]) [µg/mL]	MIC (Staphylococcus aureus [8]) [µg/mL]	MIC (Streptococcus pneumoniae [9]) [µg/mL]	MIC (Pseudomonas aeruginosa [10]) [µg/mL]	MIC (Streptococcus pneumoniae [11]) [µg/mL]	MIC (Enterococcus faecalis [12]) [µg/mL]	MIC [13] [µg/mL]	MIC (Klebsiella pneumoniae [14]) [µg/mL]	MIC (Pseudomonas aeruginosa [15]) [µg/mL]	MIC [16] [µg/mL]	MIC [17] [µg/mL]	MIC (Staphylococcus aureus [18]) [µg/mL]	MIC [19] [µg/mL]	MIC (Enterococcus faecium [20]) [µg/mL]	further results
CCO/N=C1\CN(c2c(F)cc3c(=O)c(C(=O)O)cn(CC)c3c2F)CC1/C(N)=N\OC (configuration not stated)	> 128	> 128	8 (≈ 17.7 µM)	> 128	8 (≈ 17.7 µM)	> 128	> 128	1 (≈ 2.22 µM)	0.25 (≈ 0.554 µM)	> 128	0.25 (≈ 0.554 µM)	> 128	0.25 (≈ 0.554 µM)	> 128	> 128	0.125 (≈ 0.277 µM)	0.25 (≈ 0.554 µM)	0.25 (≈ 0.554 µM)	0.125 (≈ 0.277 µM)	> 128	MIC (Pseudomonas aeruginosa [21]): > 128 µg/mL; MIC [22]: 8 µg/mL (≈ 17.7 µM); MIC (Escherichia coli [23]): > 128 µg/mL; Ratio (Streptococcus pneumoniae [24]): 8; MIC (Pseudomonas aeruginosa [25]): 128 µg/mL (≈ 284 µM); MIC (Klebsiella pneumoniae [26]): > 128 µg/mL
CCO/N=C1\CN(c2nc3c(cc2F)c(=O)c(C(=O)O)cn3C2CC2)CC1/C(N)=N\O (configuration not stated)	> 128	0.25 (≈ 0.578 µM)	> 128	> 128	0.25 (≈ 0.578 µM)	> 128	> 128	0.25 (≈ 0.578 µM)	0.25 (≈ 0.578 µM)	> 128	0.25 (≈ 0.578 µM)	> 128	0.25 (≈ 0.578 µM)	> 128	> 128	0.25 (≈ 0.578 µM)	0.25 (≈ 0.578 µM)	0.25 (≈ 0.578 µM)	0.25 (≈ 0.578 µM)	> 128	MIC (Pseudomonas aeruginosa [21]): > 128 µg/mL; MIC [22]: 0.25 µg/mL (≈ 0.578 µM); MIC (Escherichia coli [23]): > 128 µg/mL; Ratio (Streptococcus pneumoniae [24]): 8; MIC (Pseudomonas aeruginosa [25]): > 128 µg/mL; MIC (Klebsiella pneumoniae [26]): > 128 µg/mL
CCO/N=C1\CN(c2c(F)cc3c(=O)c(C(=O)O)cn(CCF)c3c2F)CC1/C(N)=N\OCC (configuration not stated)	> 128	> 128	> 128	> 128	> 128	128 (≈ 265 µM)	> 128	2 (≈ 4.14 µM)	8 (≈ 16.5 µM)	> 128	8 (≈ 16.5 µM)	> 128	8 (≈ 16.5 µM)	> 128	> 128	4 (≈ 8.27 µM)	4 (≈ 8.27 µM)	4 (≈ 8.27 µM)	4 (≈ 8.27 µM)	> 128	MIC (Pseudomonas aeruginosa [21]): > 128 µg/mL; MIC [22]: 4 µg/mL (≈ 8.27 µM); MIC (Escherichia coli [23]): > 128 µg/mL; MIC (Pseudomonas aeruginosa [25]): 128 µg/mL (≈ 265 µM); MIC (Klebsiella pneumoniae [26]): > 128 µg/mL
CCO/N=C1\CN(c2c(F)cc3c(=O)c(C(=O)O)cn(C4CC4)c3c2OC)CC1/C(N)=N\OC (configuration not stated)	> 128	0.5 (≈ 1.05 µM)	4 (≈ 8.41 µM)	> 128	0.25 (≈ 0.526 µM)	> 128	> 128	0.5 (≈ 1.05 µM)	4 (≈ 8.41 µM)	> 128	4 (≈ 8.41 µM)	0.25 (≈ 0.526 µM)	0.25 (≈ 0.526 µM)	> 128	> 128	0.125 (≈ 0.263 µM)	0.125 (≈ 0.263 µM)	0.25 (≈ 0.526 µM)	0.25 (≈ 0.526 µM)	> 128	MIC (Pseudomonas aeruginosa [21]): > 128 µg/mL; MIC [22]: 0.5 µg/mL (≈ 1.05 µM); MIC (Escherichia coli [23]): > 128 µg/mL; MIC (Pseudomonas aeruginosa [25]): > 128 µg/mL; MIC (Klebsiella pneumoniae [26]): > 128 µg/mL
CCO/N=C(/N)C1CN(c2c(F)cc3c(=O)c(C(=O)O)cn(C4CC4)c3c2OC)C/C1=N\OC (configuration not stated)	> 128	128 (≈ 269 µM)	8 (≈ 16.8 µM)	> 128	0.25 (≈ 0.526 µM)	128 (≈ 269 µM)	> 128	0.25 (≈ 0.526 µM)	2 (≈ 4.21 µM)	> 128	32 (≈ 67.3 µM)	> 128	0.25 (≈ 0.526 µM)	> 128	> 128	0.125 (≈ 0.263 µM)	0.125 (≈ 0.263 µM)	0.25 (≈ 0.526 µM)	0.25 (≈ 0.526 µM)	> 128	MIC (Pseudomonas aeruginosa [21]): > 128 µg/mL; MIC [22]: 0.5 µg/mL (≈ 1.05 µM); MIC (Escherichia coli [23]): > 128 µg/mL; MIC (Pseudomonas aeruginosa [25]): 128 µg/mL (≈ 269 µM); MIC (Klebsiella pneumoniae [26]): > 128 µg/mL
CO/N=C1\CN(c2nc3c(cc2F)c(=O)c(C(=O)O)cn3C2CC2)CC1/C(N)=N\O (configuration not stated)	> 128	4 (≈ 9.56 µM)	32 (≈ 76.5 µM)	> 128	1 (≈ 2.39 µM)	128 (≈ 306 µM)	> 128	1 (≈ 2.39 µM)	2 (≈ 4.78 µM)	8 (≈ 19.1 µM)	2 (≈ 4.78 µM)	> 128	128 (≈ 306 µM)	> 128	8 (≈ 19.1 µM)	2 (≈ 4.78 µM)	1 (≈ 2.39 µM)	128 (≈ 306 µM)	128 (≈ 306 µM)	> 128	MIC (Pseudomonas aeruginosa [21]): 8 µg/mL (≈ 19.1 µM); MIC [22]: 1 µg/mL (≈ 2.39 µM); MIC (Escherichia coli [23]): > 128 µg/mL; MIC (Pseudomonas aeruginosa [25]): 4 µg/mL (≈ 9.56 µM); MIC (Klebsiella pneumoniae [26]): > 128 µg/mL
CCO/N=C1\CN(c2nc3c(cc2F)c(=O)c(C(=O)O)cn3-c2ccc(F)cc2F)CC1/C(N)=N\OCC (configuration not stated)	128 (≈ 240 µM)	128 (≈ 240 µM)	128 (≈ 240 µM)	128 (≈ 240 µM)	0.06 (≈ 0.113 µM)	16 (≈ 30 µM)	128 (≈ 240 µM)	0.06 (≈ 0.113 µM)	128 (≈ 240 µM)	128 (≈ 240 µM)	128 (≈ 240 µM)	128 (≈ 240 µM)	32 (≈ 60.1 µM)	128 (≈ 240 µM)	128 (≈ 240 µM)	64 (≈ 120 µM)	0.06 (≈ 0.113 µM)	32 (≈ 60.1 µM)	32 (≈ 60.1 µM)	128 (≈ 240 µM)	MIC (Pseudomonas aeruginosa [21]): 128 µg/mL (≈ 240 µM); MIC [22]: 0.06 µg/mL (≈ 0.113 µM); MIC (Escherichia coli [23]): 128 µg/mL (≈ 240 µM); MIC (Pseudomonas aeruginosa [25]): 64 µg/mL (≈ 120 µM); MIC (Klebsiella pneumoniae [26]): 16 µg/mL (≈ 30 µM)
